Test system: FKBP12^F36V-PTPN2 H1975 cells
Test: Cell viability by CellTiter-Glo, FKBP12F36V-PTPN2 H1975
Format: cell-based
Conditions: read-out: IC50, cell viability; 6 days
Method in brief: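 H1975 cells lentivirally transduced to express Flag-FKBP12F36V-PTPN2 (TC45 short isoform) were seeded at 3000 cells/well in full medium for 24 h. They were then treated with test compound at a range of concentrations under serum-free conditions for 4 or 6 days. Viability was measured by CellTiter-Glo luminescence and normalised to DMSO controls. Three replicates, mean and SD.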

Structure (SMILES): CN(C)C/C=C/C(=O)Nc1cc2c(Nc3ccc(F)c(Cl)c3)ncnc2cc1O[C@H]1CCOC1 [afatinib]
- IC50: 2110 nM

Reference: paper PMC10971414 (Science Advances, 2024)
